# From ChEMBL document CHEMBL2203175, “Discovery and optimization of sulfonyl acrylonitriles as selective, covalent inhibitors of protein phosphatase methylesterase-1” (J Med Chem, 2011)
# Activity calls are given as the source filed them. The rule behind the calls is not given here.
# Tests used:
# [1] = molecular target: T1, Protein phosphatase methylesterase 1 (Homo sapiens) (UniProt Q9Y570); assay: Inhibition of PME1 overexpressed in HEK293T cells assessed as increase in methylated PP2A level at 20 uM after 1 hr by Western blot analysis; format: cell-based; conditions: HEK-293T
# T1 sequence (whole entry): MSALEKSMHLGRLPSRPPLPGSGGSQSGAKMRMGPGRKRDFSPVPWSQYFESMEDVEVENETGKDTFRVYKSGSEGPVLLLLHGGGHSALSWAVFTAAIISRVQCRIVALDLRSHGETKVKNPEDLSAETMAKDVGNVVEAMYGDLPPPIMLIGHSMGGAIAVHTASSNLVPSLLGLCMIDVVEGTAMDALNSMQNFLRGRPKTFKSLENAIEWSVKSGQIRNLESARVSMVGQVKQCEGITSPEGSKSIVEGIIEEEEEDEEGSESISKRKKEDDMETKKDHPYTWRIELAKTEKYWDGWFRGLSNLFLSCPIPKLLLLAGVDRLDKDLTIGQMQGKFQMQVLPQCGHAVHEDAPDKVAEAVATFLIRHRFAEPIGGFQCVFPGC
# Procedure, shortened: (§1)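 HEK 293T cells, either stably overexpressing PME-1 or untransfected, treated in medium for 1 h at 37 °C. Total cell extract (2 mg/mL) run on reducing SDS-PAGE (10%) and blotted with demethylated-specific (4b7), methylated-specific (2A10) and total PP2A antibodies, imaged by infrared fluorescence. Mean ± SEM, n = 3, compared against DMSO-treated cells.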
# HEK-293T [2] = assay: Effect on chloroacetamide-Rh labeled soluble proteome in HEK293T cells at 100 uM incubated for 1 hr before protein labeling measured after 1 hr relative to control; format: cell-based; conditions: Homo sapiens
# Procedure, shortened: (§2)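 HEK 293T cells (DMEM, 10% FBS, 37 °C, 5% CO2) given compound in medium for 1 h at 37 °C, washed, scraped, sonicated in PBS pH 7.5. Soluble fraction diluted to 1 mg/mL protein in PBS, labeled with CA-rhodamine or SE-rhodamine (5 μM, 1 h, 25 °C), run on reducing SDS-PAGE (10%), and band intensities read by in-gel fluorescence against DMSO-treated samples.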
# [3] = molecular target: Patatin-like phospholipase domain-containing protein 6 (Homo sapiens) (UniProt Q8IY17); assay: Inhibition of PNPLA6 binding to FP-biotin in [12C][14N]-lysine, arginine and [13C6][15N2]-lysine, arginine labeled HEK293T cells at 20 uM after 1 hr by isotopic activity-based protein profiling-MudPIT assay; format: cell-based; conditions: HEK-293T
# Patatin-like phospholipase domain-containing protein 6 (Homo sapiens), sequence (Q8IY17 whole entry, the tested form may be a part): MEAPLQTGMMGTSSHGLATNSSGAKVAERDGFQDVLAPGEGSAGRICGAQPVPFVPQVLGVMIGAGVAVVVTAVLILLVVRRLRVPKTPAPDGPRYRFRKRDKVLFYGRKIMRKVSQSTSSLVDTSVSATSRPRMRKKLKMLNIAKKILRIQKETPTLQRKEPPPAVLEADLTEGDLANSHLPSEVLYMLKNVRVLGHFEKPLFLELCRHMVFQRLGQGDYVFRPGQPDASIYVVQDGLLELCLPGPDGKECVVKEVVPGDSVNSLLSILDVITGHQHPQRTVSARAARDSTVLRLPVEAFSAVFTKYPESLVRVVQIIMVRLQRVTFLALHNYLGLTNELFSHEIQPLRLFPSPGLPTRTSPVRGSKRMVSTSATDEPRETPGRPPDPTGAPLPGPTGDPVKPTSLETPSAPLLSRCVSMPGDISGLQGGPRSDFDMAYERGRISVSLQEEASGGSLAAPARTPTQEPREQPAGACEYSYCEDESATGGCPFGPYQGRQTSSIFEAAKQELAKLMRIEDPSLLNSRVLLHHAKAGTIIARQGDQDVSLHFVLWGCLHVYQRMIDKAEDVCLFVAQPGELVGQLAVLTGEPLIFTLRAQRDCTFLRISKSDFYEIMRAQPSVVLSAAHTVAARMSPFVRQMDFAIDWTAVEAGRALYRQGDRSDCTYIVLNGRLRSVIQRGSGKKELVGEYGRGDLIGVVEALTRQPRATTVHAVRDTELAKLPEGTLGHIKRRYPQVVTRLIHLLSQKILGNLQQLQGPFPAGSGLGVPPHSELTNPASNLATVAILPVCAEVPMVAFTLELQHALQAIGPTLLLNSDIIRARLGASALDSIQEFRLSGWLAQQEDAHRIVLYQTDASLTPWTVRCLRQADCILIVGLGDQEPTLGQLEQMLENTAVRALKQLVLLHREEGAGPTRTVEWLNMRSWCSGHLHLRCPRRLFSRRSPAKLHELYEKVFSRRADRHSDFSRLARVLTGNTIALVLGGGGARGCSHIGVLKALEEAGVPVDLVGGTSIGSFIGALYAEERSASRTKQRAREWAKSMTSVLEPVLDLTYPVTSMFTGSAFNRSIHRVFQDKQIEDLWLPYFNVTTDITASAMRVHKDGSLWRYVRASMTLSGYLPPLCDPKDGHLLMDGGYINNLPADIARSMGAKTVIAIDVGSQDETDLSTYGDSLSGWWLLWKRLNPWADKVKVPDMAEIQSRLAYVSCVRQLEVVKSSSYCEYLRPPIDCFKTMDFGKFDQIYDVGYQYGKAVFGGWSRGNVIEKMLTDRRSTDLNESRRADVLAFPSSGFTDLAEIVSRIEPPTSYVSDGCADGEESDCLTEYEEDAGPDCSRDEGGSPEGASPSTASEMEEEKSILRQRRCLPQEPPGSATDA
# Procedure, shortened: (§3)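 SILAC HEK 293T: light cells (12C14N-Lys/Arg) treated with compound, heavy cells (13C6 15N2-Lys/Arg) with DMSO, 1 h at 37 °C. Proteomes were mixed 1:1 (0.5 mg each) and labeled with FP-biotin (5 μM, 1 h, 25 °C), then streptavidin-enriched, digested on bead with trypsin, and run by MudPIT. Light/heavy ratios were normalized to a DMSO/DMSO control. Only SHs with ≥2 quantifiable peptides were kept; mean ± SEM across peptides.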
# [4] = molecular target: Platelet-activating factor acetylhydrolase IB subunit alpha1 (Homo sapiens) (UniProt Q15102); assay: Inhibition of PAFAH1B3 binding to FP-biotin in [12C][14N]-lysine, arginine and [13C6][15N2]-lysine, arginine labeled HEK293T cells at 20 uM after 1 hr by isotopic activity-based protein profiling-MudPIT assay; format: cell-based; conditions: HEK-293T; procedure, shortened: as §3
# Platelet-activating factor acetylhydrolase IB subunit alpha1 (Homo sapiens), sequence (Q15102 whole entry): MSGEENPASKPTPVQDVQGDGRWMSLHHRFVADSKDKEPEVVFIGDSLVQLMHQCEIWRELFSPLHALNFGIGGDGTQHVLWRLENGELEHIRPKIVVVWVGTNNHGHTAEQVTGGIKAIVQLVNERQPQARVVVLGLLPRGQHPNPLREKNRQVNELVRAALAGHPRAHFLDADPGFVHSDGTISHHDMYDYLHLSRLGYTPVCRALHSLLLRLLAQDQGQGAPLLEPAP
# [5] = molecular target: Cytosolic phospholipase A2 (Homo sapiens) (UniProt P47712); assay: Inhibition of PLA2G4A binding to FP-biotin in [12C][14N]-lysine, arginine and [13C6][15N2]-lysine, arginine labeled HEK293T cells at 20 uM after 1 hr by isotopic activity-based protein profiling-MudPIT assay; format: cell-based; conditions: HEK-293T; procedure, shortened: as §3
# Cytosolic phospholipase A2 (Homo sapiens), sequence (P47712 whole entry): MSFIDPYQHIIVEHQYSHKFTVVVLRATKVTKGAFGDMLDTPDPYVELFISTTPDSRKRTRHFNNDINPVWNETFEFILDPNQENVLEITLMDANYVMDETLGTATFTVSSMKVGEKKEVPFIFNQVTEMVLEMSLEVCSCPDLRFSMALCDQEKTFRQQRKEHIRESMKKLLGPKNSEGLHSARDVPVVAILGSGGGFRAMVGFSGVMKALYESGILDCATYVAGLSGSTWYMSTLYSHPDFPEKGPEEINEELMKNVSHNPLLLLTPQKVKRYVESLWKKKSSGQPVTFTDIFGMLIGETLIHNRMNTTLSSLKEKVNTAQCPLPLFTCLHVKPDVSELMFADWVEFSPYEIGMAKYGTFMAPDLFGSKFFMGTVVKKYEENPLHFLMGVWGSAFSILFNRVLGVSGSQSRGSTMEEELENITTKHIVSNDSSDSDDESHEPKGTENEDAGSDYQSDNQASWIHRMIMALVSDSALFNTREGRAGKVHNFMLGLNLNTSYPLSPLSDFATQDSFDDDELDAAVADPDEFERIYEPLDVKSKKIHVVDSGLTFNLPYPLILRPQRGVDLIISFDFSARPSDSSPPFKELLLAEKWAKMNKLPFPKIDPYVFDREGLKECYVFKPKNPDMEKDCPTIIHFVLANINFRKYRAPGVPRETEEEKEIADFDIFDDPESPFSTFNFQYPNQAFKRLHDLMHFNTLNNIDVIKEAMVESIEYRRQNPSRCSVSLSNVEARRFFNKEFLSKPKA
# [6] = molecular target: Lysophospholipase-like protein 1 (Homo sapiens) (UniProt Q5VWZ2); assay: Inhibition of LYPLAL1 binding to FP-biotin in [12C][14N]-lysine, arginine and [13C6][15N2]-lysine, arginine labeled HEK293T cells at 20 uM after 1 hr by isotopic activity-based protein profiling-MudPIT assay; format: cell-based; conditions: HEK-293T; procedure, shortened: as §3
# Lysophospholipase-like protein 1 (Homo sapiens), sequence (Q5VWZ2 whole entry): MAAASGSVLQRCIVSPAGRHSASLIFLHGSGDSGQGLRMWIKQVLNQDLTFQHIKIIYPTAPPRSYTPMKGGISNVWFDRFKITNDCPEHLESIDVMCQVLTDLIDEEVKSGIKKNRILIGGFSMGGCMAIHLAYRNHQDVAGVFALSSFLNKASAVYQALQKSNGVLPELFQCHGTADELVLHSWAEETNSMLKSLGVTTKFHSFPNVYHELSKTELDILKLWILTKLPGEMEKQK
# [7] = molecular target: T1, Protein phosphatase methylesterase 1 (Homo sapiens); conditions: HEK-293T, 50 uM
# [8] = molecular target: T1, Protein phosphatase methylesterase 1 (Homo sapiens); assay: Inhibition of PME1 overexpressed in HEK293T cells assessed as reduction in demethylated PP2A level at 20 uM after 1 hr by Western blot analysis relative to control; format: cell-based; conditions: HEK-293T; procedure, shortened: as §1
# [9] = molecular target: sn-1-specific diacylglycerol lipase ABHD11 (Homo sapiens) (UniProt Q8NFV4); assay: Inhibition of ABHD11 binding to FP-biotin in [12C][14N]-lysine, arginine and [13C6][15N2]-lysine, arginine labeled HEK293T cells at 20 uM after 1 hr by isotopic activity-based protein profiling-MudPIT assay; format: cell-based; conditions: HEK-293T; procedure, shortened: as §3
# sn-1-specific diacylglycerol lipase ABHD11 (Homo sapiens), sequence (Q8NFV4 whole entry): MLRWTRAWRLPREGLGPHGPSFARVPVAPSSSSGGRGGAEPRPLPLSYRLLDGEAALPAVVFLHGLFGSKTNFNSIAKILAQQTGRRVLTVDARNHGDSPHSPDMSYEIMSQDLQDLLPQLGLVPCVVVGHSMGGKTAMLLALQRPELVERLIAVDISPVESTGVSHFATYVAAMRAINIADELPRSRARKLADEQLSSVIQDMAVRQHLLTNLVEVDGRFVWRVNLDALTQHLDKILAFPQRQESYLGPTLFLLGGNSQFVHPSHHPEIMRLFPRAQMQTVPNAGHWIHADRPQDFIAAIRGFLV
# [10] = molecular target: T1, Protein phosphatase methylesterase 1 (Homo sapiens); conditions: HEK-293T, 20 uM
# [11] = molecular target: T1, Protein phosphatase methylesterase 1 (Homo sapiens); conditions: HEK-293T, 20 uM; remark: listed apart in the source
# [12] = molecular target: Monoacylglycerol lipase ABHD6 (Homo sapiens) (UniProt Q9BV23); assay: Inhibition of ABHD6 binding to FP-biotin in [12C][14N]-lysine, arginine and [13C6][15N2]-lysine, arginine labeled HEK293T cells at 20 uM after 1 hr by isotopic activity-based protein profiling-MudPIT assay; format: cell-based; conditions: HEK-293T; procedure, shortened: as §3
# Monoacylglycerol lipase ABHD6 (Homo sapiens), sequence (Q9BV23 whole entry): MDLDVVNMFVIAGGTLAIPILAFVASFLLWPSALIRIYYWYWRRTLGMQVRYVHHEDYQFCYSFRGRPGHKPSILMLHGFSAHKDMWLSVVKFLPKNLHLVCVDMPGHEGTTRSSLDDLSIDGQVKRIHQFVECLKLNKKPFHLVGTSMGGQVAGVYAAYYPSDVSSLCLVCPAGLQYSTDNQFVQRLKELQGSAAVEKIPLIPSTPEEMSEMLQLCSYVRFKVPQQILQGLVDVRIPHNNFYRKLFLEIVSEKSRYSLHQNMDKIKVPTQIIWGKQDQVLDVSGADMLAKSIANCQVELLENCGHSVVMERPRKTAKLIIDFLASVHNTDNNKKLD
# [13] = molecular target: Prolyl endopeptidase-like (Homo sapiens) (UniProt Q4J6C6); assay: Inhibition of PREPL binding to FP-biotin in [12C][14N]-lysine, arginine and [13C6][15N2]-lysine, arginine labeled HEK293T cells at 20 uM after 1 hr by isotopic activity-based protein profiling-MudPIT assay; format: cell-based; conditions: HEK-293T; procedure, shortened: as §3
# Prolyl endopeptidase-like (Homo sapiens), sequence (Q4J6C6 whole entry): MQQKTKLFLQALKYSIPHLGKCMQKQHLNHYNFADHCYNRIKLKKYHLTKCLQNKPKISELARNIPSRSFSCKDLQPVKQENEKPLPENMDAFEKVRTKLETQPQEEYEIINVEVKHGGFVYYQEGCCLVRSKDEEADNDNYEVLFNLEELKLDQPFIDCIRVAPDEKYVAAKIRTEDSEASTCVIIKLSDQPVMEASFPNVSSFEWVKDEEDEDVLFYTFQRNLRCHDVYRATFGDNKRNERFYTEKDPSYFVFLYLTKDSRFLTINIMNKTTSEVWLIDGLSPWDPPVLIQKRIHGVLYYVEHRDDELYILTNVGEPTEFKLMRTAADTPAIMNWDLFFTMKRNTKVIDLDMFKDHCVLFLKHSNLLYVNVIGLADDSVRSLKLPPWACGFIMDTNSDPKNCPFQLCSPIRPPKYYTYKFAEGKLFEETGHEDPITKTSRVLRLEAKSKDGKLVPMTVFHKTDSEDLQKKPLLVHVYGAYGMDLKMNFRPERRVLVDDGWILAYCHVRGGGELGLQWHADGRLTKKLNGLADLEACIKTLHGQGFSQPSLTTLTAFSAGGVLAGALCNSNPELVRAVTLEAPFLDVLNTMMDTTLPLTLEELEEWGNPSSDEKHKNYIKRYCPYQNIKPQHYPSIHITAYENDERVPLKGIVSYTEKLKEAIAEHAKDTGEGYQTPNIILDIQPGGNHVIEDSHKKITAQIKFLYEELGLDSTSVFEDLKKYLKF
# [14] = molecular target: Platelet-activating factor acetylhydrolase IB subunit alpha2 (Homo sapiens) (UniProt P68402); assay: Inhibition of PAFAH1B2 binding to FP-biotin in [12C][14N]-lysine, arginine and [13C6][15N2]-lysine, arginine labeled HEK293T cells at 20 uM after 1 hr by isotopic activity-based protein profiling-MudPIT assay; format: cell-based; conditions: HEK-293T; procedure, shortened: as §3
# Platelet-activating factor acetylhydrolase IB subunit alpha2 (Homo sapiens), sequence (P68402 whole entry): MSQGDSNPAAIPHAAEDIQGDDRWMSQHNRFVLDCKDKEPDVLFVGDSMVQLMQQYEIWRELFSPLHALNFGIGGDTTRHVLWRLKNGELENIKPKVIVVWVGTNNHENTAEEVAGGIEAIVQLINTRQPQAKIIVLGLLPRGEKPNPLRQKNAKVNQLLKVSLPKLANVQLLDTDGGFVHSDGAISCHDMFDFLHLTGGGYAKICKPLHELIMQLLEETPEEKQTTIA
# [15] = molecular target: Retinoid-inducible serine carboxypeptidase (Homo sapiens) (UniProt Q9HB40); assay: Inhibition of SCPEP1 binding to FP-biotin in [12C][14N]-lysine, arginine and [13C6][15N2]-lysine, arginine labeled HEK293T cells at 20 uM after 1 hr by isotopic activity-based protein profiling-MudPIT assay; format: cell-based; conditions: HEK-293T; procedure, shortened: as §3
# Retinoid-inducible serine carboxypeptidase (Homo sapiens), sequence (Q9HB40 whole entry): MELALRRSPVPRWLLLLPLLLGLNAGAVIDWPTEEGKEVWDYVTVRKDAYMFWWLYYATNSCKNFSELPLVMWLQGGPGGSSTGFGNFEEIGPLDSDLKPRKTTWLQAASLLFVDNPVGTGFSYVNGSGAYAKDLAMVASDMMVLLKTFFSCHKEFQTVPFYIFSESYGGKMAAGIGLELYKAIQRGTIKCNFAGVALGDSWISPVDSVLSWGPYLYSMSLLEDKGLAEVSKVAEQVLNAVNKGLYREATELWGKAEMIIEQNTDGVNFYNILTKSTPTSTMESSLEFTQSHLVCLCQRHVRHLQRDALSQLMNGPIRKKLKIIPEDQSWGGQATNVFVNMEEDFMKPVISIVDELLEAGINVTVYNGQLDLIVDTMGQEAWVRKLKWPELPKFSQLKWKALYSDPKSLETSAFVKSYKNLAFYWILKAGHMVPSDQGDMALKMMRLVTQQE
# HEK-293T [16] = assay: Effect on sulfonate ester-Rh labeled soluble proteome in HEK293T cells at 100 uM incubated for 1 hr before proteome labeling measured after 1 hr relative to control; format: cell-based; conditions: Homo sapiens; procedure, shortened: as §2
compound,measurement,setting,value
N#C/C(=C\c1cccn1S(=O)(=O)c1cccc([N+](=O)[O-])c1)S(=O)(=O)c1ccc(F)cc1,inhibition,[1],Active
same,Activity,HEK-293T [2],inactive
same,inhibition,[3],inactive
same,inhibition,[4],inactive
same,inhibition,[5],inactive
same,inhibition,[6],inactive
same,inhibition,[7],Active
same,inhibition,[8],80%
same,inhibition,[9],inactive
same,inhibition,[10],Active
same,inhibition,[11],Active
same,inhibition,[12],inactive
same,inhibition,[13],inactive
same,inhibition,[14],inactive
same,inhibition,[15],inactive
same,Activity,HEK-293T [16],inactive
